A selection: hits, their analogues and other compounds. The true share with any hit is near 0.78%.
S1P1 ag-PAM: S1P1 agonists and agonism potentiators, primary screen, cell-based, primary and confirmation screens, CRE-bla reporter. Sphingosine 1-phosphate receptor 1 (Homo sapiens), P21453. S1P1 CRE-bla cells, forskolin, beta-lactamase FRET, potentiator mode; S1P1 agonist co-added at EC20, 2 nM; 100% = saturating reference agonist, 0% = basal. activation, % at 9.5 µM. 56,000 tested, 0.57% active;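 active = activation above a cutoff set at the mean activation of all tested compounds plus 3 SD, cut at about 54% in these data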;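 also: forskolin at 4 µM as EC80 and the EC20 agonist is SEW2871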
MMP-13 inhibitor: human MMP13 inhibitors, primary screen, biochemical, FRET peptide cleavage. Collagenase 3 (Homo sapiens), P45452. MMP-13 fTHP FRET cleavage, Mca fluorescence. inhibition, % at 4 µM. 65,000 tested, 0.07% active;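 active = inhibition above the mean of compound-free control plate wells plus 3 SD, cut at about 14% in these data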
Htt clearance: clearance of mutant huntingtin inclusions, primary screen, imaging, HeLa Exon1htt(103Q)mCFP, confocal imaging | aggregate imaging; zero = plate's median compound well | inhibition, % at 1.5 µM | 47,000 tested, 0.42% active;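 active = inhibition of aggregate fluorescence above about 70%, also judged a hit by eye on the cell image, limit read from the data, passing the limit was not always enough; inconclusive = no rule stated for this call; inactive = not judged a hit on image review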;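 also: cells exposed to compound for three days before fixation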
S1P3 ag: human S1P3 receptor agonists, primary screen, cell-based, primary and confirmation, NFAT-BLA reporter | Sphingosine 1-phosphate receptor 3 (Homo sapiens), Q99500 | S1P3 NFAT-BLA reporter cells, agonism, FRET ratio; relative to 1 µM S1P, basal subtracted | activation, % at 4.5 µM | 60,000 tested, 0.1% active | AID 373, 2006;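 active = activation above the screen-wide mean plus 3 SD, cut at about 4.5% in these data, passing the limit was not always enough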
Target sequence (Q99500 whole entry, looked up): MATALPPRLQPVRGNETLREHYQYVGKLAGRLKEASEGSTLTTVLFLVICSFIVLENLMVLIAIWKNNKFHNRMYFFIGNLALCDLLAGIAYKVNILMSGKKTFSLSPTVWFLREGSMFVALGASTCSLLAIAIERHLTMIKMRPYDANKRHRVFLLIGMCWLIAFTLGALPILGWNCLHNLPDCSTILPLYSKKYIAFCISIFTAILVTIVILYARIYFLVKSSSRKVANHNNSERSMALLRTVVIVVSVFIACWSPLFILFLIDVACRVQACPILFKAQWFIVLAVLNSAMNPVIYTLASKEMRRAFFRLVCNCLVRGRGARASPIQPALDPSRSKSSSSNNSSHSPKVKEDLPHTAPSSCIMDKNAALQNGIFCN
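Material: Human S1P3 NFAT-BLA reporter CHO cells | Incubation: Overnight plating, 4 h compound 37 °C, 2 h substrate RT | Signal: FRET β-lactamase substrate fluorescence, excitation 405 nm, 460/535 nm emission ratio, background-subtracted | Compound: 4.5 µM final, single dose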
Large screens that a line does not name were inactive.

COc1ccc(C2CC(c3ccc(Cl)cc3)Nc3nc(NC(=O)c4ccco4)nn32)cc1 (stereo not drawn)	Htt clearance 75
CCOc1ccc(/C(O)=C2\C(=O)C(=O)N(CCOCCO)C2c2ccccc2OC)cc1 (stereo not drawn)	none (no result: S1P1 ag-PAM, MMP-13 inhibitor, S1P3 ag)
N#Cc1nc(-c2ccc(OCc3ccccc3)cc2)oc1NCc1cccnc1	S1P1 ag-PAM 60 (no result: Htt clearance)
O=C(COC(=O)CCCN1C(=O)c2ccccc2C1=O)Nc1ncc(Cl)cc1Cl	Htt clearance 72
Cn1c(=O)n(Cc2ccc(Cl)cc2)c2ccccc21	none (no result: S1P1 ag-PAM, MMP-13 inhibitor, S1P3 ag)
N#Cc1nc(N2CCCC2)nc(N2CCCC2)n1	Htt clearance 73
O=C(Nc1nccs1)c1ccc(S(=O)(=O)NCc2cccs2)cc1	none
COc1cc(-c2nnc(SCC(=O)/C(C#N)=C(\C)N)o2)cc(OC)c1OC	none (no result: S1P1 ag-PAM, MMP-13 inhibitor, S1P3 ag)
O=C(CSCc1cccc(Cl)c1)N1CCN(Cc2ccc3c(c2)OCO3)CC1	none (no result: S1P1 ag-PAM, MMP-13 inhibitor, S1P3 ag)
Cc1sc2nc3n(c(=O)c2c1C)NC(=O)CC3	none (no result: Htt clearance)
CCN(c1ccc2c(c1)OCO2)S(=O)(=O)c1cc(Br)cc2c1N(C(C)=O)CC2	none (no result: S1P1 ag-PAM, MMP-13 inhibitor, S1P3 ag)
Cc1n[nH]c(=O)nc1NCC1CCCO1 (stereo not drawn)	Htt clearance 76 (no result: S1P1 ag-PAM)
CCOc1ccc(OCC)c(-c2c(=O)n(OCc3ccccc3C(=O)OC)c3ccccc3[n+]2[O-])c1	none (no result: S1P1 ag-PAM, MMP-13 inhibitor, S1P3 ag)
CCSc1nc2cc(C(=O)OC)ccc2c(=O)n1CC	none (no result: S1P1 ag-PAM, Htt clearance)
Brc1cnn(-c2nc(N3CCOCC3)nc(N3CCOCC3)n2)c1	none (no result: Htt clearance)
Cc1cc2ncn(S(=O)(=O)c3ccc(S(=O)(=O)N4CCCCCC4)cc3)c2cc1C	Htt clearance 71 (no result: S1P1 ag-PAM, MMP-13 inhibitor, S1P3 ag)
Cc1ccc(NC(=O)CC2Nc3ccccc3NC2=O)cc1Cl (stereo not drawn)	S1P3 ag 5.9 (no result: Htt clearance)
CN(C)c1oc(-c2ccc(OCc3ccccc3)cc2)nc1C#N	S1P1 ag-PAM 72
O=C(Nc1ccc(C(F)(F)F)cc1)C1CCCN1S(=O)(=O)c1cccc2cccnc12 (stereo not drawn)	S1P1 ag-PAM 66
CCCC(=O)Nc1ccc2oc(-c3ccc(OC)c(Br)c3)nc2c1	S1P1 ag-PAM 98 (no result: Htt clearance)
CCOc1ccc(S(=O)(=O)NCc2ccc(F)cc2)c2cccnc12	none
CN(C)S(=O)(=O)c1ccc(S(=O)(=O)N(Cc2ccccn2)Cc2ccco2)cc1	none (no result: Htt clearance)
CN(Cc1ccccc1)C(=O)CN(c1ccc(F)cc1)S(=O)(=O)c1ccc2c(c1)OCCO2	none (no result: S1P1 ag-PAM, MMP-13 inhibitor, S1P3 ag)
NC(=O)CCn1c(=O)oc2ccccc21	none (no result: S1P1 ag-PAM)
Cc1ccc(C)n1-c1ccc(N2CCOCC2)cc1	Htt clearance 97
Cc1ccc(CNC(=O)CSc2nc3ccccc3c3nc(C)nn23)cc1	none (no result: S1P1 ag-PAM, MMP-13 inhibitor, S1P3 ag)
O=C(Cn1nnc(-c2ccccc2Cl)n1)N1CCN(S(=O)(=O)c2ccc(Cl)cc2)CC1	Htt clearance 76
Cc1cc(C)n(-c2nc(NCc3cccnc3)c3c4c(sc3n2)COC(C)(C)C4)n1	S1P3 ag 13
O=C(c1ccc2c(=O)n(C3CCCC3)c(=S)[nH]c2c1)N1CCc2ccccc21	none (no result: S1P1 ag-PAM, MMP-13 inhibitor, S1P3 ag)
COC(=O)c1ccc2c(=O)n(C3CCCCC3)c(SCC#N)nc2c1	S1P1 ag-PAM 87 (no result: Htt clearance)
OC12CCCCC1C(c1ccc3c(c1)OCO3)N(Cc1ccc(F)cc1)CC2 (stereo not drawn)	none
Cc1ccc(-n2c(SCC(=O)Nc3ccc4c(c3)OCCO4)nnc2-c2ccco2)cc1	Htt clearance 72 (no result: S1P1 ag-PAM)
OC12CCCCC1C(c1ccc3c(c1)OCO3)N(Cc1ccccc1F)CC2 (stereo not drawn)	Htt clearance 73
Cc1c(S(=O)(=O)N2CCN(C(c3ccccc3)c3ccccc3)CC2)c(=O)n(C)c(=O)n1C	none (no result: S1P1 ag-PAM, MMP-13 inhibitor, S1P3 ag)
Cc1cccc(C(=O)NNC2=C(C(=O)C(F)(F)F)CCC2)c1O	none (no result: S1P1 ag-PAM, MMP-13 inhibitor, S1P3 ag)
CCOc1ccc(S(=O)(=O)n2nnc3ccccc32)cc1C	Htt clearance 74
Cc1ccc(-n2c(C)cc(C(=O)CSc3nnnn3C)c2C)cc1	S1P1 ag-PAM 87
C=CCc1c(C)c(C#N)c2nc3ccccc3n2c1N1CCN(C)CC1	none (no result: Htt clearance)
C(=N\n1cnnc1)/c1ccc(OCc2cccc3ccccc23)cc1	none (no result: S1P1 ag-PAM, MMP-13 inhibitor, S1P3 ag)
CCOc1ccc(N2C(=O)CN=C2Nc2ccccc2F)cc1	Htt clearance 97 (no result: S1P1 ag-PAM, MMP-13 inhibitor, S1P3 ag)
O=C(Nc1nc2n(n1)C(c1ccc(Cl)cc1)CC(c1ccc(Cl)cc1)N2)c1ccco1 (stereo not drawn)	none

Compound activity: PubChem BioAssay, several laboratories
